Data from ChEMBL document CHEMBL1143914, “Synthesis and cytotoxic activity of diosgenyl saponin analogues” (Bioorg Med Chem, 2008).
Activity calls are given as the source filed them. The rule behind the calls is not given here.

Tests used:
Assay type in all cases: functional, cell-based
SK-N-SH [1] = test: Cytotoxicity against human SK-N-SH cells after 72 hrs by MTT assay
Outline: (§1)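 Cells grown in DMEM with 10% FBS at 37 °C, 5% CO2. 2000 cells per well in 96-well plates, allowed to adhere. Compounds were dissolved in DMSO, diluted in medium and added at 0–30 µM, 8 wells per concentration, for 72 h. MTT at 0.5 mg/mL for 4 h, then DMSO solubilization and absorbance at 490 nm. IC50 from concentration plots; at least 2 independent assays.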

MCF7 [2] = test: Cytotoxicity against human MCF7 cells after 72 hrs by MTT assay; details: MCF7, 72 h; outline: as §1
HeLa = test: Cytotoxicity against human HeLa cells after 72 hrs by MTT assay; outline: as §1
MCF7 [3] = test: Cell cycle arrest in human MCF7 cells assessed as G2 phase accumulation
SK-N-SH [4] = test: Cell cycle arrest in human SK-N-SH cells assessed as G1 phase accumulation

SMILES	IC50 (SK-N-SH [1]) [µM]	IC50 (MCF7 [2]) [µM]	IC50 (HeLa) [µM]	Activity (MCF7 [3])	Activity (SK-N-SH [4])
C[C@@H]1CC[C@@]2(OC1)O[C@H]1C[C@H]3[C@@H]4CC=C5C[C@@H](O[C@@H]6O[C@H](CO)[C@@H](O)[C@H](O)[C@H]6NC(=O)CCCCC(=O)O)CC[C@]5(C)[C@H]4CC[C@]3(C)[C@H]1[C@@H]2C	16.3	11.3	> 20	–	–
C[C@@H]1CC[C@@]2(OC1)O[C@H]1C[C@H]3[C@@H]4CC=C5C[C@@H](O[C@@H]6O[C@H](CO)[C@@H](O)[C@H](O)[C@H]6NC(=O)CCC(=O)O)CC[C@]5(C)[C@H]4CC[C@]3(C)[C@H]1[C@@H]2C	14.1	22	13.9	–	–
C[C@@H]1CC[C@@]2(OC1)O[C@H]1C[C@H]3[C@@H]4CC=C5C[C@@H](O[C@H]6O[C@@H](CO)[C@H](O)[C@@H](O)[C@@H]6NC(=O)CCCCC(=O)N[C@H]6[C@H](O[C@H]7CC[C@@]8(C)C(=CC[C@H]9[C@@H]%10C[C@@H]%11O[C@]%12(CC[C@@H](C)CO%12)[C@@H](C)[C@@H]%11[C@@]%10(C)CC[C@@H]98)C7)O[C@H](CO)[C@@H](O)[C@@H]6O)CC[C@]5(C)[C@H]4CC[C@]3(C)[C@H]1[C@@H]2C	19.5	19.2	> 20	–	–
C[C@@H]1CC[C@@]2(OC1)O[C@H]1C[C@H]3[C@@H]4CC=C5C[C@@H](O[C@@H]6O[C@H](CO)[C@@H](O)[C@H](O)[C@H]6NC(=O)CCCCC6CCSS6)CC[C@]5(C)[C@H]4CC[C@]3(C)[C@H]1[C@@H]2C (stereo partly drawn) [ALPHA LIPOYL]	4.8	6.9	7.3	–	–
CC(=O)N[C@@H](C)C(=O)N[C@H]1[C@H](O[C@H]2CC[C@@]3(C)C(=CC[C@H]4[C@@H]5C[C@@H]6O[C@]7(CC[C@@H](C)CO7)[C@@H](C)[C@@H]6[C@@]5(C)CC[C@@H]43)C2)O[C@H](CO)[C@@H](O)[C@@H]1O	15.3	11	20	–	–
C[C@@H]1CC[C@@]2(OC1)O[C@H]1C[C@H]3[C@@H]4CC=C5C[C@@H](O[C@@H]6O[C@H](CO)[C@@H](O)[C@H](O)[C@H]6NC(=O)c6ccccc6)CC[C@]5(C)[C@H]4CC[C@]3(C)[C@H]1[C@@H]2C	14.9	19.4	18	Active	Active
CC(=O)N[C@H]1[C@H](O[C@H]2CC[C@@]3(C)C(=CC[C@H]4[C@@H]5C[C@@H]6O[C@]7(CC[C@@H](C)CO7)[C@@H](C)[C@@H]6[C@@]5(C)CC[C@@H]43)C2)O[C@H](CO)[C@@H](O)[C@@H]1O	11.6	18.3	21.5	–	–
